Published values of several laboratories.
Target: Ephrin type-A receptor 5 (EPHA5, Homo sapiens, UniProt P54756)
Residues used in one study (P54756 675-936, limits assumed): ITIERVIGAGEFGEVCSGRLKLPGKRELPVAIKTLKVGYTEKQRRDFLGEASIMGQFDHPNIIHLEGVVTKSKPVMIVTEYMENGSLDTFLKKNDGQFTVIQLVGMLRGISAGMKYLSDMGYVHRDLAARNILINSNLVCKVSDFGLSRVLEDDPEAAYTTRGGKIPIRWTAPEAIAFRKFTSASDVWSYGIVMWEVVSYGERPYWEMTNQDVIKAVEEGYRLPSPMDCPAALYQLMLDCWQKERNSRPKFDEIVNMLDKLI

| SMILES | observed | mode | method | tested at | endpoint | value |
| --- | --- | --- | --- | --- | --- | --- |
| CC(C)(C)c1nc(-c2cccc(NS(=O)(=O)c3c(F)cccc3F)c2F)c(-c2ccnc(N)n2)s1 | enzyme activity | inhibitor | radiometric | 1 µM | remaining activity | 116% |
| Cc1noc([C@H]2C[C@@H](c3ccc(C(F)(F)F)cc3)CN(C(=O)N3CCS(=O)(=O)C3)C2)n1 | cell-free assay | – | competition with immobilised ligand | 1 µM | remaining binding | 100% |
| CNC(=O)c1cc2c(Oc3ccc(NC(=O)C4(C(=O)Nc5ccc(F)cc5)CC4)cc3)ccnc2cc1OC | enzyme activity | inhibitor | radiometric | 1 µM | inhibition | 96% |
| COc1cc(-c2cc(-c3ccc(N4CCNCC4)cc3)cnc2C)cc(OC)c1OC | enzyme activity | inhibitor | – | 0.1 µM | inhibition | 5% |
| CNC(=O)c1cc(Oc2ccc(NC(=O)Nc3ccc(Cl)c(C(F)(F)F)c3)cc2)ccn1 | enzyme activity | inhibitor | – | 10 µM | inhibition | 92% |
| Cc1sc(C(=O)NC2COC2)cc1-n1cc(NC(=O)Nc2c(F)cccc2Cl)cn1 | enzyme activity | inhibitor | – | 10 µM | remaining activity | 106% |
| Cc1ccc(Nc2nccc(N(C)c3ccc4c(C)n(C)nc4c3)n2)cc1S(N)(=O)=O | enzyme activity | inhibitor | – | 0.3 µM | inhibition | 6% |
| N#CC1(c2ccccn2)CCN(Cc2cc(C(=O)N3CCCC3)c(=O)n3ccccc23)CC1 | cell-free assay | – | competition with immobilised ligand | 1 µM | remaining binding | 100% |
| CN1CC(Oc2cnc(C#N)cc2-c2ccn3nc(NC(=O)C4CC4)cc3c2)C1 | enzyme activity | inhibitor | – | 1 µM | inhibition | 10% |
| O=C(Nc1cnn(-c2csc(C(=O)NC3COC3)c2)c1)Nc1ccccc1Cl | enzyme activity | inhibitor | – | 5 µM | remaining activity | 96.9% |
| Cc1cc(-n2nc(Cc3cc(F)cc(C(F)(F)F)c3)nc2C)ccc1C(N)=O | cell-free assay | – | competition with immobilised ligand | 1 µM | remaining binding | 100% |
| COc1cc2ncnc(Nc3ccc(Oc4ccccc4)c(C)c3C)c2cc1OC | enzyme activity | inhibitor | – | 1 µM | inhibition | 1% |
| O=c1nc(-c2ccccn2)sc2ccccc12 | cell-free assay | – | competition with immobilised ligand | 1 µM | remaining binding | 94% |
| CCN(CC)CCNC(=O)c1c(C)[nH]c(/C=C2\C(=O)Nc3ccc(F)cc32)c1C | enzyme activity | inhibitor | – | 0.3 µM | inhibition | 7% |
| Cc1cc(NC(=O)c2cccc3cc(-c4cccc5[nH]nc(N)c45)ccc23)ccc1F | enzyme activity | inhibitor | – | 0.1 µM | activity vs control | 99% |
| COc1cc(Cl)c(C(=O)N[C@@H](CN[C@H]2CC[C@@H](N)CC2)Cc2ccc(C#N)cc2)cc1-c1ccc(CN[C@H](C)c2ccc(C)cc2)o1 | enzyme activity | inhibitor | – | 1 µM | remaining activity | 90% |
| N#CCCc1ccc2c(c1)-c1[nH]c3ccc([N+](=O)[O-])cc3c1CC(=O)N2 | cell-free assay | – | – | 0.5 µM | remaining signal | 88.5% |
| COc1cc(-c2cn(C3CCc4c(F)cccc4N(CC(F)(F)F)C3=O)nn2)ccc1-n1cnc(C)c1 (stereo not shown) | cell-free assay | – | competition with immobilised ligand | 1 µM | remaining binding | 100% |
| Cc1ccc(C(=O)Nc2ccc(CN3CCN(C)CC3)c(C(F)(F)F)c2)cc1C#Cc1cnc2cccnn12 | cell-free assay | – | – | 23.5 nM | remaining signal | 31% |
| CCc1ccccc1C(=O)Nc1n[nH]c2c(C)c(F)c(C3C(C#N)=C(C)N(C)C(C)=C3C#N)cc12 | cell-free assay | – | competition with immobilised ligand | 1 µM | remaining binding | 87% |
| Cc1cnc(NC2CCOCC2)nc1-n1cnc(C(=O)NC(CN)c2cc(F)cc(Cl)c2)c1 (stereo not shown) | enzyme activity | inhibitor | radiometric | 1 µM | remaining activity | 92% |
| FC(F)(F)c1ccc2c(c1)nc(-c1cccnc1)n2C1CC1 | cell-free assay | – | competition with immobilised ligand | 1 µM | remaining binding | 96% |
| COc1cc2c(N3CCN(C(=O)Nc4ccc(OC(C)C)cc4)CC3)ncnc2cc1OCCCN1CCCCC1 | cell-free assay | – | – | 0.5 µM | remaining signal | 104% |
| CNCc1ccccc1-c1csc([C@H](C)Nc2nc(C)nc3cc(OC)c(OC)cc23)c1 | cell-free assay | – | competition with immobilised ligand | 1 µM | remaining binding | 100% |
| O=C1NC(=O)c2cc(Nc3ccc(F)cc3)c(Nc3ccc(F)cc3)cc21 | cell-free assay | – | – | 0.5 µM | remaining signal | 95.4% |
